Consider 9 molecules from ChEMBL document CHEMBL1151228, “Three cyclooctapeptides and one glycoside from Microtoena prainiana” (J Nat Prod, 2004).

Assay [1] can be described thus: Cytotoxicity against human Lu04 cells by SRB assay. Format: functional, cell-based. Put shortly:
(§1)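 Sulforhodamine B (SRB) cytotoxicity assay on human tumour lines: breast cancer Bre04, lung cancer Lu04 and neuroma N04.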
On the technique in general: Sulforhodamine B stains cellular protein and so reports cell mass.

The nature of assay [2]: Cytotoxicity against human Bre04 cells by SRB assay. The assay is classed as functional, cell-based. A digest of the protocol: as §1
The nature of assay [3]: Cytotoxicity against human N04 cells by SRB assay. Format: functional, cell-based. A digest of the protocol: as §1
The next assay has as its system Human alphaherpesvirus 2. Kind of assay: Antiviral activity against HSV2 333 infected in african green monkey Vero cells assessed as virus-induced cytopathic effect at 250 ug/ml. The assay is classed as functional, organism-based. A digest of the protocol: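 Vero cells infected with HSV-2 (strain 333); inhibition of viral replication read as cytopathic effect (CPE); compounds tested at 250 µg/mL; acyclovir as positive drug control.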
Background: Cytopathic effects are the visible damage that an infection or toxin causes in cultured cells.

The target in assay [4] is Angiotensin-converting enzyme (Homo sapiens) (UniProt P12821). Kind of assay: Inhibition of ACE at 0.1 mg/ml. A digest of the protocol: (§2)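 ACE extract (10 µg total protein) preincubated with sample for 30 min at 37 °C. HHL substrate then added for 15 min at 37 °C. NaOH and O-phthaldialdehyde added, stopped after 10 min with HCl. His-Leu fluorescence read at ex 405/em 535 nm. % inhibition = 100×(N−S)/(N−B) against negative and blank controls. Captopril positive control; at least three determinations.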

Assay [5] shares this target. Kind of assay: Inhibition of ACE at 1 mg/ml. Put shortly: as §2

Molecules are shown by their SMILES. The source made the active and inactive calls. No cut-off for these calls is given here. Where a SMILES comes first, the peptide text is derived from it.

Angiotensin-converting enzyme (Homo sapiens), sequence (P12821 whole entry): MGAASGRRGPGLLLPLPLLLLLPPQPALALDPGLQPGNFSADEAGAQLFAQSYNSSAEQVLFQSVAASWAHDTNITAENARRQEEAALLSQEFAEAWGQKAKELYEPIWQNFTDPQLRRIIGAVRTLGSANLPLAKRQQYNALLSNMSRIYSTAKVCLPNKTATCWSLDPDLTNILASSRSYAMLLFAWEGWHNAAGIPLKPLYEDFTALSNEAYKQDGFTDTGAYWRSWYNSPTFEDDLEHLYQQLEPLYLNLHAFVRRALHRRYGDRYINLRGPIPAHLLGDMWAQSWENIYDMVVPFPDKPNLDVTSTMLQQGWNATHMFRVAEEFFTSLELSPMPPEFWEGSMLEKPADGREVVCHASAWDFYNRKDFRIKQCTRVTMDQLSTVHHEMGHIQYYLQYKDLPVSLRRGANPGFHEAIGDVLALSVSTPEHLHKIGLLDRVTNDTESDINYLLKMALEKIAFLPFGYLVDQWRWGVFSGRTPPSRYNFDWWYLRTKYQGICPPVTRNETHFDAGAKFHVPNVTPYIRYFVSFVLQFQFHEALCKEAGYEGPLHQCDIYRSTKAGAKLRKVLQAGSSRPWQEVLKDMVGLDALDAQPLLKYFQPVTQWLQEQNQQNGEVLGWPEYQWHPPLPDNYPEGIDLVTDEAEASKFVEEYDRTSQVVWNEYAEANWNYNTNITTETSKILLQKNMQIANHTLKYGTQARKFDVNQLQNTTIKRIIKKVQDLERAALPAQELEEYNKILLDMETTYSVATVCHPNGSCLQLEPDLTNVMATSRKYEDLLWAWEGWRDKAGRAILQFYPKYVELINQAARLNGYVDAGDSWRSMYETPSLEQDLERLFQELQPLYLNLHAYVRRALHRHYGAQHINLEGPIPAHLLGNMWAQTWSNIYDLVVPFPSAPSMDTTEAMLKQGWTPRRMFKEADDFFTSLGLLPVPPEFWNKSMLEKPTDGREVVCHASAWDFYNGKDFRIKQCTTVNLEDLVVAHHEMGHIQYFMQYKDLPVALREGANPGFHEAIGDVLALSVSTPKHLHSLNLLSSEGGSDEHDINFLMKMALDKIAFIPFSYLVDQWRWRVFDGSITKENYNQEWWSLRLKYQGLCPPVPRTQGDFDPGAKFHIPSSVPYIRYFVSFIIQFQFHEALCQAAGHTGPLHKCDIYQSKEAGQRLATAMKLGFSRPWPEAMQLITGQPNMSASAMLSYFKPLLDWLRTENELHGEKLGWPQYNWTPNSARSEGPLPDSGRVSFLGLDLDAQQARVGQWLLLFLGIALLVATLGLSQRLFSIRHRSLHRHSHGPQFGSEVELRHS

What is called IC50 is the concentration at which inhibition is half-maximal. Regarding `CC[C@H](C)[C@@H]1NC(=O)[C@@H]2CCCN2C(=O)[C@H](CC(C)C)NC(=O)[C@@H]2CCCN2C(=O)[C@H](Cc2ccccc2)NC(=O)[C@H](CC(N)=O)NC(=O)[C@H](Cc2ccc(O)cc2)NC(=O)[C@@H]2CCCN2C1=O` [MICROTOENIN C] (cyclo(FPLPIPYN)), the 50% inhibitory concentration (IC50) in assay [1], in assay [2] and in assay [3] was greater than 100 µg/mL in each case.
As for `CC(C)C[C@@H]1NC(=O)[C@H](Cc2ccc(O)cc2)NC(=O)[C@@H]2CCCN2C(=O)[C@H](C(C)C)NC(=O)[C@H](C)NC(=O)[C@H](Cc2ccccc2)NC(=O)[C@@H]2CCCN2C(=O)[C@H](C(C)C)NC1=O` [MICROTOENIN A] (cyclo(AVPYLVPF)), the IC50 in assay [1], in assay [2] and in assay [3] was greater than 100 µg/mL in each case.
On to `CC[C@@H](C)[C@@H]1NC(=O)[C@@H]2CCCN2C(=O)[C@H](Cc2ccc(O)cc2)NC(=O)[C@H](CC(N)=O)NC(=O)[C@H](Cc2ccccc2)NC(=O)[C@@H]2CCCN2C(=O)[C@H](CC(C)C)NC(=O)[C@@H]2CCCN2C1=O`, for which the outcome in the assay on Human alphaherpesvirus 2 was inactive.
What is called inhibition is the percentage by which the read-out fell short of the control. Consider `C[C@@H]1O[C@@H](O[C@@H]2[C@H]3O[C@@H](c4ccc(O)c(O)c4)CO[C@@H]3O[C@H](CO)[C@H]2OC(=O)/C=C/c2ccc(O)c(O)c2)[C@H](O)[C@H](O)[C@H]1O`, for which the outcome with Human alphaherpesvirus 2 was inactive. Further, the inhibition was 75.5% in assay [4] and 99.7% in assay [5].
With `CC(C)[C@@H]1NC(=O)[C@H](Cc2ccccc2)NC(=O)[C@H](Cc2ccccc2)NC(=O)[C@H](C)NC(=O)[C@H](C)NC(=O)CNC(=O)[C@H](Cc2ccccc2)NC(=O)[C@@H]2CCCN2C1=O` [MICROTOENIN B] (cyclo(AAFFVPFG)), the IC50 in assay [1], in assay [2] and in assay [3] was greater than 100 µg/mL in each case.
As for `C[C@@H]1O[C@@H](O[C@H]2[C@H](O)[C@@H](COC(=O)/C=C/c3ccc(O)c(O)c3)O[C@H]3OC[C@H](c4ccc(O)c(O)c4)O[C@@H]32)[C@H](O)[C@H](O)[C@H]1O`, the outcome in the assay with Human alphaherpesvirus 2 was inactive. Moreover, the inhibition in assay [4] stood at 71.4%; in assay [5] it was 99.3%.
The corresponding values for `COc1cc(/C=C/C(=O)O[C@H]2[C@H](O[C@@H]3O[C@@H](C)[C@H](O)[C@@H](O)[C@H]3O)[C@H]3O[C@@H](c4ccc(O)c(O)c4)CO[C@@H]3O[C@@H]2CO)ccc1O` are “inactive”, 67.5% and 99.8%.
Take `CC(C)[C@@H]1NC(=O)[C@@H]2CCCN2C(=O)[C@H](Cc2ccccc2)NC(=O)CNC(=O)[C@H](C)NC(=O)[C@H](C)NC(=O)[C@H](Cc2ccccc2)NC(=O)[C@H](Cc2ccccc2)NC1=O` (cyclo(AAGFPVFF)): the result with Human alphaherpesvirus 2 was inactive.
Same read-out and setting: the result for `CC(C)C[C@@H]1NC(=O)[C@H](C(C)C)NC(=O)[C@@H]2CCCN2C(=O)[C@H](Cc2ccccc2)NC(=O)[C@H](C)NC(=O)[C@H](C(C)C)NC(=O)[C@@H]2CCCN2C(=O)[C@H](Cc2ccc(O)cc2)NC1=O` (cyclo(AFPVLYPV)) reads “inactive”.
